Reference: ChEMBL document CHEMBL3813629, “Antistaphylococcal Prenylated Acylphoroglucinol and Xanthones from Kielmeyera variabilis” (2016)
≈ marks a conversion by molar mass, not a printed value. Calls of active or inactive are those of the source.

Tests used:
Staphylococcus aureus [1] = assay: Antibacterial activity against […] Staphylococcus aureus XU212 expressing TetK efflux pump after 18 hrs by MTT assay; format: functional
How it was run: (§1)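 Strains grown on nutrient agar 24 h at 37 °C; inoculum 1 × 10⁶ cfu/mL in normal saline, set against 0.5 McFarland standard. Samples dissolved in DMSO, diluted in cation-adjusted Mueller-Hinton broth (Ca²⁺ 20 mg/L, Mg²⁺ 10 mg/L), starting 1024 mg/L, twofold serial broth microdilution; 37 °C, 18 h; MTT added, 20 min; MIC = lowest concentration without yellow-to-blue change.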

Staphylococcus aureus [2] = assay: Antibacterial activity against […] Staphylococcus aureus SA1199B over expressing NorA MDR efflux pump after 18 hrs by MTT assay; format: functional; how it was run: as §1
Staphylococcus aureus [3] = assay: Antibacterial activity against […] Staphylococcus aureus ATCC 25923 after 18 hrs by MTT assay; format: functional; how it was run: as §1
Staphylococcus aureus [4] = assay: Antibacterial activity against […] Staphylococcus aureus EMRSA-16 after 18 hrs by MTT assay; format: functional; how it was run: as §1
Staphylococcus aureus [5] = assay: Antibacterial activity against MsrA macrolide-resistant Staphylococcus aureus RN4220 after 18 hrs by MTT assay; format: functional; how it was run: as §1
Staphylococcus aureus [6] = assay: Antibacterial activity against […] Staphylococcus aureus EMRSA-15 after 18 hrs by MTT assay; format: functional; how it was run: as §1
Staphylococcus aureus [7] = assay: […] activity against […] Staphylococcus aureus SA1199B over expressing NorA MDR efflux pump assessed as growth inhibition after 24 hrs using cell cultures pre-treated with compound for 24 hrs; format: functional, organism-based
How it was run: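 MIC-plate wells from SA-1199B showing no growth sampled (10 μL) onto drug-free Mueller-Hinton agar, incubated 24 h; growth of colonies scored; bactericidal end point defined as ≥99.9% reduction versus starting inoculum. MBC plates themselves incubated 24 h at 37 °C before transfer.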

| SMILES | MIC (Staphylococcus aureus [1]; XU212, 18 h) [µg/mL] | MIC (Staphylococcus aureus [2]) | MIC (Staphylococcus aureus [3]; ATCC 25923, 18 h) [µg/mL] | MIC (Staphylococcus aureus [4]; EMRSA-16, 18 h) [µg/mL] | MIC (Staphylococcus aureus [5]; RN4220, 18 h) [µg/mL] | MIC (Staphylococcus aureus [6]; EMRSA-15, 18 h) [µg/mL] | MIC (Staphylococcus aureus [1]) | MIC (Staphylococcus aureus [3]) | MIC (Staphylococcus aureus [4]) | MIC (Staphylococcus aureus [5]) | MIC (Staphylococcus aureus [6]) | growth inhibition (GI) (Staphylococcus aureus [7]) |
| --- | --- | --- | --- | --- | --- | --- | --- | --- | --- | --- | --- | --- |
| COc1cc2c(=O)c3ccccc3oc2c(O)c1OC | 128 (≈ 470 µM) | 64 µg/mL (≈ 235 µM) | 128 (≈ 470 µM) | 64 (≈ 235 µM) | > 512 | > 512 | – | – | – | – | – | – |
| COc1c(O)ccc2oc3ccccc3c(=O)c12 | 128 (≈ 528 µM) | 64 µg/mL (≈ 264 µM) | 64 (≈ 264 µM) | 32 (≈ 132 µM) | 64 (≈ 264 µM) | 64 (≈ 264 µM) | – | – | – | – | – | – |
| COc1cc2c(=O)c3ccccc3oc2cc1O | 64 (≈ 264 µM) | 64 µg/mL (≈ 264 µM) | 64 (≈ 264 µM) | 32 (≈ 132 µM) | 64 (≈ 264 µM) | 64 (≈ 264 µM) | – | – | – | – | – | – |
| COc1cc(OC)c2c(=O)c3cccc(O)c3oc2c1 | > 512 | 64 µg/mL (≈ 235 µM) | 128 (≈ 470 µM) | 64 (≈ 235 µM) | > 512 | > 512 | – | – | – | – | – | – |
| CC[C@H](CC[C@@H](C)[C@H]1CC[C@H]2[C@@H]3CC=C4C[C@@H](O)CC[C@]4(C)[C@H]3CC[C@]12C)C(C)C | – | inactive | – | – | – | – | inactive | inactive | inactive | inactive | inactive | – |
| CC(C)[C@H](C)CC[C@@H](C)[C@H]1CC[C@H]2[C@@H]3CC=C4C[C@@H](O)CC[C@]4(C)[C@H]3CC[C@]12C | – | inactive | – | – | – | – | inactive | inactive | inactive | inactive | inactive | – |
| CC[C@H](/C=C/[C@@H](C)[C@H]1CC[C@H]2[C@@H]3CC=C4C[C@@H](O)CC[C@]4(C)[C@H]3CC[C@]12C)C(C)C | – | inactive | – | – | – | – | inactive | inactive | inactive | inactive | inactive | – |
| CCn1cc(C(=O)O)c(=O)c2cc(F)c(N3CCNCC3)cc21 [NORFLOXACIN] | 8 (≈ 25.1 µM) | 32 µg/mL (≈ 100 µM) | 0.5 (≈ 1.57 µM) | 128 (≈ 401 µM) | 0.5 (≈ 1.57 µM) | 0.5 (≈ 1.57 µM) | – | – | – | – | – | – |
| CCCCC(C(=O)OC)[C@]12C(=O)[C@](CC=C(C)C)(C[C@H](CC=C(C)C)C1(C)C)C(=O)C(C(=O)CCC)=C2O (some centres not stated) | 0.25 (≈ 0.473 µM) | 2 µg/mL (≈ 3.78 µM) | 1 (≈ 1.89 µM) | 0.5 (≈ 0.946 µM) | 0.25 (≈ 0.473 µM) | 1 (≈ 1.89 µM) | – | – | – | – | – | Active |
| COc1cc2c(=O)c3ccccc3oc2c(O)c1O | 16 (≈ 62 µM) | 32 µg/mL (≈ 124 µM) | 64 (≈ 248 µM) | 16 (≈ 62 µM) | 32 (≈ 124 µM) | 64 (≈ 248 µM) | – | – | – | – | – | – |
| COc1cc([C@@H]2Oc3c(OC)cc4c(=O)c5ccccc5oc4c3O[C@H]2CO)ccc1O | > 512 | > 512 µg/mL | > 512 | > 512 | > 512 | > 512 | – | – | – | – | – | – |
